Published values of several laboratories.
Compare with care: the assays were run in different laboratories.
Target: BMP-2-inducible protein kinase (BMP2K, Homo sapiens, UniProt Q9NSY1)

`CCCCC(=O)Nc1ccc(-c2ccc3ncn(CCC)c(=O)c3c2)cn1` has a remaining binding of 98% (binding, competition with immobilised ligand; 0.5 µM).
The inhibition of `CC#CC(=O)N1CCC[C@H]1c1nc(-c2ccc(C(=O)Nc3ccccn3)cc2)c2c(N)nccn12` is reported as 26% (enzyme activity, inhibitor; 1 µM).
`COc1ccc2oc(-c3ccc4nc(N)oc4c3)c/c(=N\c3ccccc3NC(=O)CCN)c2c1` has a remaining binding of 105% (binding; 1 µM).
With `CNS(=O)(=O)c1ccc(Nc2ncc(C(F)(F)F)c(N3CCC[C@](C)(O)C3)n2)c(C)c1` the remaining binding was 79% (binding, competition with immobilised ligand; 1 µM).
`COc1ccc2[nH]c3c4[nH]c5ccc(OC)cc5c4c4c(c3c2c1)C(=O)NC4=O` has a remaining binding of 76% (binding; 1 µM).
For `C[C@]1(O)CCCN(c2nc(Nc3ccc(S(=O)(=O)N[C@H]4CC[C@H](CN5CCN(c6ccc(C7CCC(=O)NC7=O)cc6F)CC5)CC4)cc3Cl)ncc2C(F)(F)F)C1` (some centres unmarked), the remaining binding was 99% (binding, competition with immobilised ligand; 1 µM).
`C[C@H]1CC[C@H](n2c3cnccc3c3cnc(Nc4ccc5c(n4)CCN(C(=O)CO)C5)nc32)CC1` has a remaining signal of 17% (cell-free assay; 1 µM).
`C=CC(=O)N1CCC[C@@H](n2nc(-c3ccc(Oc4ccccc4)cc3)c3c(N)ncnc32)C1` gave an inhibition of 17% (enzyme activity, inhibitor; 1 µM).
